Assay outcomes as filed in PubChem BioAssay.
Beta apoptosis: blocks beta cell apoptosis; AID 435005; protection from apoptosis, % (concentration not given with the values); INS-1E cytokine-induced death, ATP luminescence, 48 h; percent of positive-control rescue, neutral wells zero; hit rate 0.8% among 300,000;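 active = Every replicate reaches about 75%, or at least half do and their mean reaches it too, limit read from the data; inconclusive = At least half of replicates reach the limit but their mean does not; inactive = Under half of replicates reach the limit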;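 also: higher means more ATP so stronger rescue from cytokine killing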
Mdm2-MdmX inh: disrupts the human Mdm2-MdmX interaction | inhibition, % at 8 µM | hit rate 3% among 330,000 | O15151+Q00987 | AID 485346 | SaOS-2 split-luciferase Mdm2/MdmX complementation, luminescence;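 active = inhibition of at least 50% at 8 µM in the primary screen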
Target sequence (O15151 whole entry, looked up): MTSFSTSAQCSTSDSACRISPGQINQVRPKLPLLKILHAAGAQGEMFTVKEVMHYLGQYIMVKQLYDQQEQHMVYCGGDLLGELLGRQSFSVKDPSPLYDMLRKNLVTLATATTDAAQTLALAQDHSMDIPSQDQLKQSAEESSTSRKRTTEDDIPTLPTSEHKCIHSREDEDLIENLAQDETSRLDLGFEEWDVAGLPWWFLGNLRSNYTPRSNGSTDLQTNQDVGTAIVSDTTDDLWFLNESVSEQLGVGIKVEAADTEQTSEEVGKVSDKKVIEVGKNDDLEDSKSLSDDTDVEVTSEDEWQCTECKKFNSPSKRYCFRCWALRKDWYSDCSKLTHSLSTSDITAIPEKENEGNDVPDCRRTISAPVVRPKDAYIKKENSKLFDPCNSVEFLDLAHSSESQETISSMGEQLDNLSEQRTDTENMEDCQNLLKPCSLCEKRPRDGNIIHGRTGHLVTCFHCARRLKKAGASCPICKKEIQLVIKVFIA
Target sequence (Q00987 whole entry, looked up): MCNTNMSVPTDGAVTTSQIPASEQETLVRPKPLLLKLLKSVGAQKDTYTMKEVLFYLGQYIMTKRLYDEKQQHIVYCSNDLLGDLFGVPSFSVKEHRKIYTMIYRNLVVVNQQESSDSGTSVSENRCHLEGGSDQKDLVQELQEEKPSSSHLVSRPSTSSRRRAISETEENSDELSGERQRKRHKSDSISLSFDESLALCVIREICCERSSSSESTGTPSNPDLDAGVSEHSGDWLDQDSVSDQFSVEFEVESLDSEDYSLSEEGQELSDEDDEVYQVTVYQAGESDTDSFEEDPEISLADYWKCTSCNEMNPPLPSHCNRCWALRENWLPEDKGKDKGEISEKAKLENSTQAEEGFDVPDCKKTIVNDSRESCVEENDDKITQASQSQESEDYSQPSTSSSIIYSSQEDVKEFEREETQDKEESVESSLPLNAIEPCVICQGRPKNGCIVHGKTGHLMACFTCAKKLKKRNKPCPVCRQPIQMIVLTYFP
NALP3 yeast inh: inhibitors of NALP3 inflammasome in yeast; Yeast reconstituted NLRP3/ASC/caspase-1, beta-gal luminescence, 24 h; inhibition, % at 10 µM; hit rate 0.39% among 330,000; AID 2825;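 active = inhibition of 50% or more; inactive = inhibition below 50%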
CSC inhib: cancer stem cell inhibition. inhibition, % at 7.5 µM. cancer stem cell-like cells viability, luminescence. hit rate 1.1% among 300,000; in the data active = inhibition above about 75%; inconclusive = no clear call, values can overlap the other calls; tested in HMLE shEcad cells
Calb FLC: affects C. albicans growth with fluconazole. growth inhibition, % (test concentration not listed). hit rate 0.57% among 300,000. C. albicans CaCi-2 (fluconazole-resistant clinical isolate) + fluconazole, Alamar Blue growth, 48 h;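 active = growth inhibition above about 58% in most replicates, limit read from the data, passing the limit was not always enough; inconclusive = exactly half the replicates above a set limit; inactive = most replicates below a set limit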;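 also: all wells also contain fluconazole at 8 µg/ml as a sub-toxic cotreatment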
T cruzi repl: blocks replication of Trypanosoma cruzi; inhibition, % (test concentration not listed); hit rate 1.4% among 300,000; AID 1885; T. cruzi beta-gal in NIH3T3, luminescence, 90 h;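 active = mean inhibition across valid replicates above about 55%, limit read from the data; inconclusive = mean below that limit but half or more replicates reach it; inactive = mean below it, under half of replicates reach it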;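 also: signal also drops with host cell toxicity which is not excluded here; higher percent means less beta-gal luminescence so fewer parasites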
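Test system: β-gal T. cruzi (Tulahuen C4) inside NIH/3T3 cells / Quantity: 5,000 cells/well / Measured by: luminescence from GalScreen with 0.05% NP40, read after 60 min / Medium: DMEM plus 2% FBS / Measure: parasite load inhibition, % / Reagent: Tulahuen C4 trypomastigotes, 5000/well / Schedule: co-culture of at least 90 h after 3 h attachment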
Mdm2-MdmX conf: confirmation of human Mdm2/MdmX interaction inhibitors; Mdm2-MdmX binding, luminescent assay; hit rate 55% among 10,000; AID 489028; inhibition, % at 8 µM; shares compounds with Mdm2-MdmX inh; in the data active = inhibition above about 40%
Full FLuc ctr: inhibits full-length luciferase, flagging false Mdm2/MdmX hits; shares compounds with Mdm2-MdmX inh; inhibition, % at 8 µM; hit rate 77% among 6,200; SaOS-2 full-length luciferase counterscreen, luminescence; AID 504607;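 active = mean inhibition at 8 µM reaching about 37%, which flags the compound as non-specific, limit read from the data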;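 also: p53-null SaOS-2 cells with luciferase driven by a doxycycline-inducible promoter; compound on cells about two nights before reading with doxycycline added after day one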
Hits are given with their value; - = inactive; ? = inconclusive; . = not tested or not shown. An excerpt weighted towards active compounds, which were near 5.3% of everything screened.

SMILES | Beta apoptosis | Mdm2-MdmX inh | NALP3 yeast inh | CSC inhib | Calb FLC | T cruzi repl | Mdm2-MdmX conf | Full FLuc ctr
Cn1c(Oc2ccc3c(c2)OCO3)nc2c1c(=O)n(Cc1ccccc1)c(=O)n2C | - | 62.2 | - | - | - | - | - | .
Cn1c(=N)n(CC(=O)c2ccc(Cl)c(Cl)c2)c2ccccc21 | - | 77.8 | - | - | - | - | 73.5 | 145.1
CC(C)COC(=O)c1cc(-c2ccc(/C=N/n3cnnc3)o2)ccc1Cl | - | - | - | - | - | - | . | .
Cc1ccc(-n2[nH]c(C)c(C=Nc3ccc4[nH]c(=O)[nH]c4c3)c2=O)cc1 | - | - | - | . | - | - | . | .
COC(=O)c1ccc(-c2noc(CN3CCCCC3c3nccn3C)n2)cc1 (centres undefined) | - | - | - | - | - | - | . | .
Cn1c(SCC#N)nnc1-c1cccnc1 | - | - | - | . | ? | - | . | .
C=C(C)[C@@H]1CC[C@]2(C(=O)O)CC[C@]3(C)[C@H](CC[C@@H]4[C@@]5(C)CC[C@H](O)C(C)(C)[C@@H]5CC[C@]43C)[C@@H]12 | . | 55 | - | 84 | . | - | - | .
Cc1nnc(C)n1/N=C/c1ccccc1 | - | - | - | - | - | - | . | .
O=[N+]([O-])c1ccc2oc(C3CCCCC3)nc2c1 | - | - | - | - | - | - | . | .
CCOc1ccccc1NC(=O)C1CCCN(c2c(CC)c(C)nc3ncnn23)C1 (centres undefined) | - | - | - | - | - | - | . | .
Cc1ccc2c(c1)CCCN2C(=O)CCc1nc2ccccc2c(=O)[nH]1 | - | 53.2 | - | . | . | . | 59.6 | 49.0
CC1=CC(C)(C)Nc2ccc(OC(=O)CN3C(=O)c4ccccc4C3=O)cc21 | - | 97 | - | - | - | - | - | -
COc1ccc(OCCn2cc(/C=C(\C#N)C(=O)NCc3ccco3)c3ccccc32)cc1 | - | 75 | - | - | - | - | 42 | 51
O=C(c1ccc(CS(=O)c2ccccc2Cl)o1)N1CCN(c2ccccn2)CC1 (centres undefined) | - | 63 | - | - | - | - | 56 | 45
CCCNc1nc(-c2ccccc2)c(C(=O)OCC)cc1C#N | - | 62.8 | - | - | - | - | 52.2 | 63.5
CCCC1=Nc2cc(C(=O)NCCCOC(C)C)ccc2Sc2ccccc21 | - | 50.5 | - | - | - | - | 65.7 | 71.0
CCc1nnc(NC(=O)c2ccc(N3C(=O)CCC3=O)cc2)s1 | - | - | - | - | - | - | . | .
CN(C)CCCN(C(=O)c1ccc(S(=O)(=O)N2CCc3ccccc32)cc1)c1nc2ccc(F)cc2s1 | - | - | - | - | - | - | . | .
CCN1C(=O)/C(=C/C=C2/Sc3ccccc3N2CCO)SC1=S | - | 70 | - | - | - | - | - | .
Cc1nc(C(=O)NCCC(C)C)sc1C1(C)CC(c2cccc([N+](=O)[O-])c2)=NO1 (centres undefined) | . | - | - | . | - | - | . | .
COc1ccc(/C=C2\CN(Cc3ccccc3)C/C(=C\c3ccc(OC)c(O)c3)C2=O)cc1O | 104 | 98 | - | 119 | - | - | 100 | 51
O=C(Nc1ccc(NC(=O)c2cccs2)cc1)c1cccs1 | - | - | - | - | ? | - | . | .
CN1CCN(Cc2nc(Cc3ccccc3)no2)CC1c1ccccc1 (centres undefined) | - | - | - | - | - | - | . | .
COc1cccc(CC2(CO)CCCN(Cc3ccccc3Cl)C2)c1 (centres undefined) | - | - | - | - | - | - | . | .
Clc1cccc(Cl)c1/C=N/Nc1c(Cl)cncc1Cl | . | 65 | - | . | - | - | 64 | -
SMILES | Beta apoptosis | Mdm2-MdmX inh | NALP3 yeast inh | CSC inhib | Calb FLC | T cruzi repl | Mdm2-MdmX conf | Full FLuc ctr
Cc1ccc(OCC(O)Cn2c(=N)n(Cc3ccccc3)c3ccccc32)cc1 (centres undefined) | - | 67 | - | - | - | ? | 52 | 49
Cc1ccc(OCC(O)CNC(=O)c2ccccc2C(=O)O)cc1 (centres undefined) | - | - | - | - | - | - | . | .
C[C@@H]1CN([C@H](C)CO)C(=O)c2cc(NC(=O)Nc3ccc(C(F)(F)F)cc3)ccc2O[C@H]1CN(C)Cc1ccc(Cl)c(Cl)c1 | . | 98.4 | - | . | . | . | 47.0 | -
Cn1c(/C=C/c2ccc([N+](=O)[O-])o2)nc2ccccc2c1=O | 106 | 91 | - | 110 | - | 67 | 70 | 53
N/C(=N\OC(=O)COc1ccc(Cl)cc1Cl)c1ccccn1 | - | - | - | - | - | - | . | .
O=C(Nc1ccc(Cl)cc1)/C(=C/c1cccc(O)c1)c1nc2ccccc2s1 | 105 | 100 | - | - | - | - | 100 | 51
Cc1cc2nc(CCN(Cc3cccnc3)C(=S)Nc3ccccc3)[nH]c2cc1C | - | - | - | - | - | - | . | .
Cc1nc(SCC(=O)Nc2nc3ccccc3s2)c(C#N)c(C)c1C | - | 100 | - | - | - | - | 100 | 53
Cc1cccc([C@@H]2[C@@H]3C(=O)N(Cc4ccccc4)C(=O)[C@@H]3[C@]3(Cc4ccc(Cl)cc4)C(=O)N(c4ccc(Br)cc4)C(=O)N23)c1 | - | 90 | - | - | - | - | 99 | 49
N#CC1=C(c2ccccc2)/C(=C/c2ccccc2)OC1=O | - | 100 | - | - | ? | - | 75 | 49
c1ccn2cc(-c3ccc4c(c3)OCCO4)nc2c1 | - | 50.2 | - | - | - | - | - | .
Cc1cc(C)cc(C(=O)OCC(=O)NCc2ccco2)c1 | - | - | - | - | . | . | . | .
CCCC(=O)Nc1nc(C)c(-c2csc(Nc3cc(OC)ccc3OC)n2)s1 | - | - | - | - | - | - | . | .
CC(C)(C)n1nnnc1C(c1ccccn1)N(Cc1ccccc1)Cc1ccc(Cl)cc1 (centres undefined) | . | 60 | - | - | - | - | - | .
CC(C)OC(=O)CSc1nnc(CNc2ccc(Cl)cc2)n1C | - | - | - | - | - | - | . | .
FC(F)(F)c1cc(CCN2CCNC[C@@H]2Cc2ccccc2)cc(C(F)(F)F)c1 | - | 51 | - | 77 | - | - | - | .
Cc1cc[n+](CC(=O)c2ccc3c(c2)OCCO3)cc1 | - | - | - | - | - | - | . | .
Cc1ccc2c(c1)[C@H]1[C@H](CO2)[C@H](c2ccccc2)[C@]2(C)C(=O)Nc3cc(F)ccc3C(=O)N12 | - | 58 | - | . | . | . | - | .
COc1cc(/C=N/NC(=S)NC2CC3CC2C2C=CCC32)ccc1O (centres undefined) | - | 63 | - | - | ? | - | - | .
Cc1oc2cc3oc(=O)c(CCC(=O)NCCCC(=O)O)c(C)c3cc2c1C | - | - | - | - | - | - | . | .
COc1cccc(CN2CCN(Cc3nc4c(s3)CCCC4)CC2CCO)c1 (centres undefined) | - | - | - | - | - | - | . | .
